Reference: ChEMBL document CHEMBL1156657, “Structures and absolute configurations of sulfate-conjugated triterpenoids including an antifungal chemical defense of the green macroalga Tydemania expeditionis” (J Nat Prod, 2008)

Experiments:
[1] = test system: CCRF-CEM; test: Antitumor activity against human CCRF-CEM cells after 72 hrs by MTT assay; assay type: functional, cell-based
How it was run: (§1)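 Cells seeded in 96-well plates; compounds added 24 h after seeding and left on for 72 h. Viable cells read spectrophotometrically after MTS tetrazolium staining, with dye conversion taken as proportional to live cells. IC50 for each cell line derived from dose–response curves.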

[2] = test system: MDA-MB-468; test: Antitumor activity against human MDA-MB-468 cells after 72 hrs by MTT assay; assay type: functional, cell-based; details: MDA-MB-468, 72 h; how it was run: as §1
[3] = test system: SHP77; test: Antitumor activity against human SHP77 cells after 72 hrs by MTT assay; assay type: functional, cell-based; details: SHP77, 72 h; how it was run: as §1
[4] = test system: BT-549; test: Antitumor activity against human BT549 cells after 72 hrs by MTT assay; assay type: functional, cell-based; details: BT-549, 72 h; how it was run: as §1
[5] = test system: MDA-MB-231; test: Antitumor activity against human MDA-MB-231 cells after 72 hrs by MTT assay; assay type: functional, cell-based; details: MDA-MB-231, 72 h; how it was run: as §1
[6] = Antitumor activity against human A2780/DDP-S cells after 72 hrs by MTT assay; assay type: functional, cell-based; details: A2780, 72 h; how it was run: as §1
[7] = test system: DU-4475; test: Antitumor activity against human DU4475 cells after 72 hrs by MTT assay; assay type: functional, cell-based; details: DU-4475, 72 h
[8] = test system: DU-145; test: Antitumor activity against human Du145 cells after 72 hrs by MTT assay; assay type: functional, cell-based; details: DU-145, 72 h; how it was run: as §1
[9] = Antitumor activity against human LNCaP-FGC cells after 72 hrs by MTT assay; assay type: functional, cell-based; details: LNCaP-Clone-FGC; how it was run: as §1
[10] = test system: PC-3; test: Antitumor activity against human PC3 cells after 72 hrs by MTT assay; assay type: functional, cell-based; details: PC-3, 72 h; how it was run: as §1
[11] = test system: HCT-116; test: Antitumor activity against human HCT116 cells after 72 hrs by MTT assay; assay type: functional, cell-based; details: HCT-116, 72 h; how it was run: as §1
[12] = test system: Rotifers; test: Toxicity against Rotifers assessed as feeding at 10 ppm after 45 mins by injestion toxicity assay; assay type: organism-based; details: rotifera, in vivo, 0.75 h
[13] = test system: NCI-H446; test: Antitumor activity against human NCI-H446 cells after 72 hrs by MTT assay; assay type: functional, cell-based; details: NCI-H446, 72 h; how it was run: as §1
[14] = test system: Lindra thalassiae; test: Antifungal activity against Lindra thalassiae ATCC 56663 after 6 days; assay type: functional, organism-based; details: Lindriella thalassiae, ATCC 56663, 144 h
How it was run: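 Growth inhibition of marine fungal pathogen Lindra thalassiae ATCC 56663. IC50 derived from dose–response curves.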

[15] = test system: Lindra thalassiae; test: Antifungal activity against Lindra thalassiae ATCC 56663 at 0.67 mg/mL after 6 days; assay type: functional, Lindriella thalassiae

SMILES	IC50 [1] [µM]	IC50 [2] [µM]	IC50 [3] [µM]	IC50 [4] [µM]	IC50 [5] [µM]	IC50 [6] [µM]	IC50 [7] [µM]	IC50 [8] [µM]	IC50 [9] [µM]	IC50 [10] [µM]	IC50 [11] [µM]	Activity [12] [%]	IC50 [13] [µM]	IC50 [14] [µM]	Activity [15] [µg/mL]
CC(C)=CC(=O)C[C@@H](C)[C@H]1CC[C@@]2(C)[C@@H]3CC[C@H]4[C@](C)(COS(=O)(=O)[O-])[C@@H](OS(=O)(=O)[O-])CC[C@@]45C[C@@]35CC[C@]12C.[Na+].[Na+]	31	31	31	31	31	31	31	31	31	31	31	9	31	–	–
CC(C)C[C@H](O)C[C@@H](C)[C@H]1CC[C@@]2(C)[C@@H]3CC[C@H]4[C@](C)(COS(=O)(=O)[O-])[C@@H](OS(=O)(=O)[O-])CC[C@@]45C[C@@]35CC[C@]12C.[Na+].[Na+]	31	31	31	31	31	31	31	31	31	31	31	9	31	26	670
CC(C)C[C@H](O)C[C@@H](C)[C@H]1CC[C@@]2(C)[C@@H]3CC[C@H]4[C@](C)(COS(=O)(=O)O)[C@@H](O)CC[C@@]45C[C@@]35CC[C@]12C	–	–	–	–	–	–	–	–	–	–	–	–	–	55	–
CC(C)CC(=O)C[C@@H](C)[C@H]1CC[C@@]2(C)C3=C(CC[C@]12C)[C@@]1(C)CC[C@H](OS(=O)(=O)[O-])[C@@](C)(COS(=O)(=O)[O-])[C@@H]1CC3.[Na+].[Na+]	31	31	31	31	31	31	31	31	31	31	31	9	31	–	–
CC(C)=CC(=O)C[C@@H](C)[C@H]1CC[C@@]2(C)[C@@H]3CC[C@H]4[C@](C)(CO)[C@@H](OS(=O)(=O)[O-])CC[C@@]45C[C@@]35CC[C@]12C.[Na+]	6	6	6	6	6	6	6	6	6	6	6	9	6	–	–
CC(C)=CC(=O)C[C@@H](C)[C@H]1CC[C@@]2(C)[C@@H]3CC[C@H]4[C@](C)(COS(=O)(=O)[O-])[C@@H](O)CC[C@@]45C[C@@]35CC[C@]12C.[Na+]	6	6	6	6	6	6	6	6	6	6	6	9	6	–	–
CC(C)CC(=O)C[C@@H](C)[C@H]1CC[C@@]2(C)[C@@H]3CC[C@H]4[C@](C)(COS(=O)(=O)[O-])[C@@H](OS(=O)(=O)[O-])CC[C@@]45C[C@@]35CC[C@]12C.[Na+].[Na+]	31	31	31	31	31	31	31	31	31	31	31	9	31	–	–
CC(C)C[C@H](O)C[C@@H](C)[C@H]1CC[C@@]2(C)[C@@H]3CC[C@H]4[C@](C)(CO)[C@@H](OS(=O)(=O)O)CC[C@@]45C[C@@]35CC[C@]12C	–	–	–	–	–	–	–	–	–	–	–	–	–	30	–
CC(C)=CC(=O)C[C@@H](C)[C@H]1CC[C@@]2(C)[C@@H]3CC[C@H]4[C@](C)(CO)[C@@H](O)CC[C@@]45C[C@@]35CC[C@]12C	6	6	6	6	6	6	6	6	6	6	6	9	6	–	–
